Laboratory results taken from ChEMBL document CHEMBL5034012, “Procainamide-SAHA Fused Inhibitors of hHDAC6 Tackle Multidrug-Resistant Malaria Parasites” (J Med Chem, 2021).
Activity calls are given as the source filed them. No cut-off for these calls is given here.

What was measured:
[1] = Microsomal stability in rat liver microsomes assessed as parent compound remaining after 1 hrs; type: ADME, Microsome; conditions: read-out: Stability
HL-60 = assay: cells; type: functional, cell-based; conditions: Homo sapiens, HL-60, 72 h
[2] = Microsomal stability in human liver microsomes assessed as parent compound remaining after 1 hrs; type: ADME, Microsome; conditions: read-out: Stability
[3] = Stability in rat plasma assessed as parent compound remaining after 2 hrs; type: ADME, cell-free; conditions: read-out: Stability
Plasmodium falciparum [4] = assay: Antiplasmodial activity against Plasmodium falciparum NF54 assessed as reduction in growth in intraerythrocytic development cycle at 3 to 10 times of IC50 concentration incubated for 24 to 36 hrs measured after 72 hrs of post synchronization by SYBR Green 1 assay; type: functional; parameters: scale not given: the % may be the effect or the level left; conditions: time 24-36 hrs
Plasmodium falciparum [5] = assay: Antiplasmodial activity against synchronized Plasmodium falciparum NF54 assessed as effect on ring stage parasite growth in intraerythrocytic development cycle at 3 times IC50 concentration measured upto 48 hrs of cell cycle by SYBR Green 1 assay; type: functional, organism-based; conditions: time hrs <=48
Plasmodium falciparum [6] = assay: Antiplasmodial activity against Plasmodium falciparum NF54 assessed as reduction in growth in intraerythrocytic development cycle at 3 times of IC50 concentration incubated for 6 hrs measured after 72 hrs of post synchronization […]; type: functional, organism-based
Method in brief: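 NF54 asexual parasites tightly synchronized to 0–3hpi. Exposed for 6h at 3× or 10× IC50, starting at 0, 6, 12, 18, 24, 30, 36 or 42hpi. Cells then pelleted, washed in RPMI and returned to culture. Parasitemia counted at 72h post-synchronization on Giemsa-stained thin smears. Survival expressed relative to DMSO. Three independent experiments, one well per condition.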

Row | SMILES | remaining at 1 h [1] [%] | IC50 (HL-60) [µM] | remaining at 1 h [2] [%] | remaining at 2 h [3] [%] | Activity (Plasmodium falciparum [4]) | Activity (Plasmodium falciparum [5]) | Activity (Plasmodium falciparum [6])
1 | O=C(CCCCCCC(=O)Nc1ccc(C(=O)NC2CCNCC2)cc1)NO | 100 | 100 | 100 | 85 |  |  | 
2 | CCN(CC)CCNC(=O)c1ccc(NC(=O)CCCCCCC(=O)NO)cc1 |  |  |  |  | <=85% | inactive | inactive
